Experimental data from ChEMBL document CHEMBL1137753, “Insecticidal heterolignans--tubuline polymerization inhibitors with activity against chewing pests” (Bioorg Med Chem, 2009).
Active and inactive are the calls of the source. Unless noted, no cut-off for these calls is given here.

Assays:
[1] = system: Spodoptera frugiperda; assay: Insecticidal activity against Spodoptera frugiperda larvae in disk of maize leaf at 20 g/ha treated as spray; type: functional, organism-based
In short: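 Maize leaf disks (Zea mays) were sprayed, allowed to dry, then populated with S. frugiperda larvae. Mortality was scored after the desired time; '+' means at least 80% of larvae killed, 'n.a.' means none killed.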

[2] = system: Phaedon cochleariae; assay: Insecticidal activity against Phaedon cochleariae larvae in disk of Chinese cabbage leaf at 500 g/ha treated as spray; type: functional, organism-based
In short: (§1)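 This was sprayed on Chinese cabbage leaf disks. Once dry, disks were infested with mustard beetle larvae and mortality was scored after a set time. "+" denotes ≥80% larvae killed; n.a. denotes none killed.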

[3] = system: CHO; assay: Cytotoxicity against CHO cells assessed as chromatin condensation after 48 hrs by fluorescence microscopy; type: cell-based, Cricetulus griseus; details: chinese hamster
In short: (§2)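 Sf9 or CHO cells were seeded in chamber slides the day before treatment and exposed to compound for 48 h. They were then PBS-washed, fixed in ice-cold methanol for 10 min on ice, and rinsed with acetone. After rehydration in PBS, cells were stained with 2 µM DAPI for 30 min. Nuclei were examined by fluorescence microscopy (×40) for chromatin condensation or fragmentation.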

[4] = system: CHO; assay: Cytotoxicity against CHO cells assessed as chromatin condensation after 24 hrs by fluorescence microscopy; type: cell-based, Cricetulus griseus; details: chinese hamster
[5] = system: Sf9; assay: Cytotoxicity against Spodoptera frugiperda Sf9 cells assessed as chromatin condensation at >10 ppm after 48 hrs by fluorescence microscopy; type: functional, cell-based
In short: (§3)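 Sf9 cells seeded in 8-well slide chambers the day before, then exposed to compound for 48 h. After two PBS washes, cells were fixed in ice-cold methanol for 10 min on ice, given two short acetone washes, rehydrated in PBS and stained with Dapi (2 µM) for 30 min. Chromatin condensation/fragmentation scored by fluorescence microscopy with a x40 objective.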

[6] = species: Bos taurus; assay: Inhibition of bovine tubulin polymerization
In short: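 Tubulin (>99% pure, 300 µg/sample) was suspended at 4 °C in G-PEM buffer (80 mM PIPES, 2 mM MgCl2, 0.5 mM EGTA, 1.0 mM GTP, pH 6.9) plus 5% glycerol, with or without compound. Colchicine and taxol served as standards. Polymerization at 37 °C was followed as absorbance at 340 nm every 1 min for up to 60 min.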

[7] = system: Phaedon cochleariae; assay: Insecticidal activity against Phaedon cochleariae larvae in disk of Chinese cabbage leaf at 20 g/ha treated as spray; type: functional, organism-based; in short: as §1
[8] = system: Sf9; assay: Cytotoxicity against Spodoptera frugiperda Sf9 cells assessed as chromatin condensation at 0.14 ppm after 48 hrs by fluorescence microscopy; type: functional, cell-based; in short: as §3
[9] = system: Spodoptera frugiperda; assay: Insecticidal activity against Spodoptera frugiperda larvae in disk of maize leaf at 4 g/ha treated as spray; type: functional, organism-based
In short: (§4)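 The same acetone/DMF/emulsifier formulation, diluted in emulsifier-containing water, was sprayed onto maize leaf disks. Dried disks were infested with fall armyworm larvae and mortality was assessed after a set time. "+" denotes ≥80% larvae killed; n.a. denotes no larvae killed.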

[10] = system: Sf9; assay: Cytotoxicity against Spodoptera frugiperda Sf9 cells assessed as chromatin condensation at 1 ppm after 48 hrs by fluorescence microscopy; type: functional, cell-based; in short: as §2
[11] = system: Spodoptera frugiperda; assay: Insecticidal activity against Spodoptera frugiperda larvae in disk of maize leaf at 500 g/ha treated as spray; type: functional, organism-based; in short: as §4
[12] = system: Phaedon cochleariae; assay: Insecticidal activity against Phaedon cochleariae larvae in disk of Chinese cabbage leaf at 4 g/ha treated as spray; type: functional, organism-based; in short: as §1
[13] = system: Phaedon cochleariae; assay: Insecticidal activity against Phaedon cochleariae larvae in disk of Chinese cabbage leaf treated as spray; type: functional, organism-based
[14] = system: Sf9; assay: Cytotoxicity against Spodoptera frugiperda Sf9 cells assessed as chromatin condensation at 10 ppm after 48 hrs by fluorescence microscopy; type: functional, cell-based; in short: as §2
[15] = system: Spodoptera frugiperda; assay: Insecticidal activity against Spodoptera frugiperda larvae in disk of maize leaf treated as spray; type: functional, organism-based

What does the source list for COc1ccc2c(c1)NC1=C(C(=O)OC1)C2c1cc(OC)c(OC)c(OC)c1 (centres undefined)?
Activity [1]: Active; Activity [2]: Active

Which results are given for COc1cc(OC)cc([C@@H]2C3=C(COC3=O)Nc3cc(OC)ccc32)c1?
Activity [3]: Toxic; Activity [4]: Toxic; Activity [5]: Active

COc1cc(OC)cc(C2C3=C(COC3=O)Nc3c2ccc(OC)c3OC)c1 (centres undefined) was tested. Which Activity [3] did it give?
The Activity was “Toxic”.

And the inhibition [6]?
The inhibition was “Active”.

And the Activity [7]?
Its Activity is “Active”.

What about the Activity [8] of the same molecule?
The Activity was “Active”.

And the Activity [4]?
The Activity was “Toxic”.

What about the Activity [9] of the same molecule?
The Activity was “Active”.

What does the source list for COc1cc2c(c(OC)c1OC)-c1ccc(OC)c(=O)cc1[C@@H](NC(C)=O)CC2 [COLCHICINE]?
Activity [3]: Toxic; inhibition [6]: Active; Activity [8]: Active; Activity [4]: Toxic

What does the source list for CCN1C2=C(C(=O)OC2)C(c2cc(OC)cc(OC)c2)c2cc3c(cc21)OCO3 (centres undefined)?
Activity [3]: Toxic; Activity [10]: Active; Activity [11]: Active; Activity [4]: Toxic; Activity [2]: Active

For COc1cc(OC)cc(C2C3=C(COC3=O)Nc3c(OC)cc(OC)cc32)c1 (centres undefined), which Activity [11] is on record?
The Activity was “Active”.

What about the Activity [12] of the same molecule?
Its Activity is “Active”.

Which Activity [13] does the source give for O=C1OCC2=C1C(c1ccccc1Cl)c1cc3c(cc1N2)OCO3 (centres undefined) here?
Its Activity is “inactive”.

What about the Activity [3] of the same molecule?
Its Activity is “Toxic”.

What about the Activity [14] of the same molecule?
The Activity was “Active”.

What about the Activity [4] of the same molecule?
Its Activity is “Toxic”.

What about the Activity [15] of the same molecule?
Its Activity is “inactive”.

With COc1cc(OC)cc(C2C3=C(COC3=O)Nc3cc4c(cc32)OCO4)c1 (centres undefined) as the molecule, how does the Activity [1] read?
The Activity was “Active”.

What about the Activity [7] of the same molecule?
Its Activity is “Active”.

Which results are given for COc1cc(OC)cc(C2C3=C(COC3=O)Nc3cc(OC)c(OC)cc32)c1 (centres undefined)?
Activity [3]: Toxic; Activity [10]: Active; Activity [11]: Active; Activity [4]: Toxic; Activity [2]: Active
